Results reported in ChEMBL document CHEMBL1921751, “Discovery of small molecules that enhance astrocyte differentiation in rat fetal neural stem cells” (Bioorg Med Chem Lett, 2011).
The source made the active and inactive calls. The calls are words filed in the database; no cut-off is given here.

What was measured:
NSC [1] = test: Induction of Sprague-Dawley rat embryonic cortex NSC differentiation assessed as TuJ1-positive cells at 5 uM after 4 days by immunocytochemistry analysis; type: functional, cell-based
Procedure, shortened: (§1)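 E14 rat cortical NSCs were grown as neurospheres, dissociated and plated on poly-D-lysine in growth-factor-free medium with 2% B27. They received 5 µM compound or 0.05% DMSO at 37 °C, 5% CO2, for 4 days. Cells were fixed in 4% PFA, stained with anti-GFAP or TuJ1 plus Cy3 secondary, and DAPI-counterstained. Positive/DAPI cells in random fields were normalised to control; mean±SEM, n=6, t-test.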

NSC [2] = test: Cytotoxicity against Sprague-Dawley rat embryonic cortex NSC assessed as reduction in nuclei count at 5 uM after 4 days using DAPI staining by fluorescent microscopic analysis; type: cell-based; conditions: 96 h
NSC [3] = test: Induction of beta3 tubulin mRNA expression in Sprague-Dawley rat embryonic cortex NSC at 5 uM after 1 day by RT-PCR analysis; type: functional, cell-based
Procedure, shortened: (§2)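 First-strand cDNA was made from 2 µg total RNA using oligo(dT) primers and RevertAid reverse transcriptase. PCR ran 94 °C 5 min, then 26 cycles of 94 °C, 55–58 °C and 72 °C (0.5 min each), with a final 72 °C extension for 10 min.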

NSC [4] = test: Induction of GFAP mRNA expression in Sprague-Dawley rat embryonic cortex NSC at 5 uM after 1 day by RT-PCR analysis relative to control; type: functional; procedure, shortened: as §2
NSC [5] = test: Induction of Sprague-Dawley rat embryonic cortex NSC differentiation assessed as GFAP-positive cells at 5 uM after 4 days by immunocytochemistry analysis relative to control; type: functional; procedure, shortened: as §1
NSC [6] = test: Induction of S100 mRNA expression in Sprague-Dawley rat embryonic cortex NSC at 5 uM after 1 day by RT-PCR analysis relative to control; type: functional; procedure, shortened: as §2
NSC [7] = test: Cytotoxicity against Sprague-Dawley rat embryonic cortex NSC assessed as changes in morphology at 5 uM after 4 days by microscopic analysis; type: cell-based; conditions: 96 h

Q: How did the Activity (NSC [1]) turn out when O=C(Cc1ccccc1)NC(c1ccccc1)c1nnc(-c2ccccc2)o1 (configuration not stated) was run?
A: inactive

Q: And the Activity (NSC [2])?
A: Non-toxic

Q: What about the Activity (NSC [3]) of the same compound?
A: inactive

Q: What about the “fold change (FC)” value (NSC [4]) of the same compound?
A: 2

Q: What about the “fold change (FC)” value (NSC [5]) of the same compound?
A: 2

Q: And the “fold change (FC)” value (NSC [6])?
A: 2

Q: What about the Activity (NSC [7]) of the same compound?
A: Non-toxic

Q: O=S(=O)(Cc1ccccc1)NC(c1ccc(F)cc1)c1nnc(-c2ccccc2)o1 (configuration not stated) was tested. Which Activity (NSC [1]) did it give?
A: inactive

Q: What about the Activity (NSC [3]) of the same compound?
A: inactive

Q: What about the Activity (NSC [4]) of the same compound?
A: Active

Q: And the Activity (NSC [5])?
A: Active

Q: And the Activity (NSC [6])?
A: Active

Q: What does the source list for O=C(Cc1ccccc1)NC(c1ccc(F)cc1)c1nnc(-c2ccccc2)o1 (configuration not stated)?
A: Activity (NSC [1]): inactive; Activity (NSC [3]): inactive; fold change (FC) (NSC [4]): 2; fold change (FC) (NSC [5]): 2; fold change (FC) (NSC [6]): 2

Q: Which Activity (NSC [1]) does the source give for O=C(NC(c1ccc(F)cc1)c1nnc(-c2ccccc2)o1)c1ccccc1 (configuration not stated) here?
A: inactive

Q: What about the Activity (NSC [3]) of the same compound?
A: inactive

Q: And the Activity (NSC [4])?
A: Active

Q: What about the Activity (NSC [5]) of the same compound?
A: Active

Q: What about the Activity (NSC [6]) of the same compound?
A: Active

Q: With CC(C)(C)OC(=O)NC(c1ccc(F)cc1)c1nnc(-c2ccccc2)o1 (configuration not stated) as the compound, how does the Activity (NSC [1]) read?
A: inactive

Q: What about the Activity (NSC [3]) of the same compound?
A: inactive

Q: And the Activity (NSC [4])?
A: Active

Q: What about the Activity (NSC [5]) of the same compound?
A: Active

Q: And the Activity (NSC [6])?
A: Active

Q: O=S(=O)(NC(c1ccc(F)cc1)c1nnc(-c2ccccc2)o1)c1ccccc1 (configuration not stated) was tested. Which Activity (NSC [1]) did it give?
A: inactive

Q: What about the Activity (NSC [3]) of the same compound?
A: inactive

Q: What about the Activity (NSC [4]) of the same compound?
A: Active

Q: What about the Activity (NSC [5]) of the same compound?
A: Active

Q: And the Activity (NSC [6])?
A: Active
